For assay [1], the target named is T1, Pyroglutamylated RF-amide peptide receptor (Homo sapiens) (UniProt Q96P65).
T1 sequence (whole entry): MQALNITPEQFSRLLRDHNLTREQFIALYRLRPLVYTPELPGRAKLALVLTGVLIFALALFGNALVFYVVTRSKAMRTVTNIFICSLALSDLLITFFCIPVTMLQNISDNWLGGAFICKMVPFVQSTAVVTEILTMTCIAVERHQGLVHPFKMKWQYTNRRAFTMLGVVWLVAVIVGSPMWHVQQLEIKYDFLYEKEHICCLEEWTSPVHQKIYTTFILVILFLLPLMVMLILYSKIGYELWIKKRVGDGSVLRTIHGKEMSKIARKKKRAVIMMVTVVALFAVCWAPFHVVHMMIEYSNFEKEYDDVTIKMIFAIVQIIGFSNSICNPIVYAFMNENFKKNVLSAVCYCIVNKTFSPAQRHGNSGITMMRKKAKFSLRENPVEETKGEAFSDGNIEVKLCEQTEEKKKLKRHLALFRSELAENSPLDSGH
In words: Agonist activity at DYKDDDDK-flagged human GPR103 receptor expressed in CHO-K1 cells co-expressing G-protein alpha16 assessed as stimulation of calcium mobilization at 10' -12 to 10^-5 M after 2 mins by fluorometric analysis. It counts as functional, cell-based. A digest of the protocol:
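CHO-K1 cells stably expressing Gα16 and C-terminally flag-tagged human GPR103 (Geneticin-selected), plated at 40 000 cells/well 24 h before assay. Loaded with 2 μM Fluo-4AM for 1 h, washed, then 30 min in HBSS with 2.5 mM probenecid and 5 mM HEPES. Peptides added at 10^-12 to 10^-5 M final and fluorescence read for 2 min. Triplicates; EC50 from sigmoidal variable-slope fit, at least three experiments.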

The target of assay [2] is T1, Pyroglutamylated RF-amide peptide receptor (Homo sapiens). In words: Antagonist activity at DYKDDDDK-flagged human GPR103 receptor expressed in CHO-K1 cells co-expressing G-protein alpha16 assessed as inhibition of 26RFa-induced calcium mobilization after 2 mins by fluorometric analysis. It counts as functional, cell-based. A digest of the protocol:
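Same Gα16/flag-hGPR103 CHO-K1 cells, Fluo-4AM loading and HBSS/probenecid/HEPES buffer. Triplicates; IC50 reported as mean ± SEM of at least three experiments.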

Calls of active or inactive are those of the source. The calls are words filed in the database; no cut-off is given here. Residues, ends and D or L forms follow the SMILES beside them. *: point of attachment. NHBn = c1ccc(CN*)cc1

For `C[C@H](NC(=O)[C@H](Cc1ccccc1)NC(=O)[C@H](CO)NC(=O)[C@H](Cc1ccccc1)NC(=O)CNC(=O)CN)C(=O)N[C@@H](Cc1ccccc1)C(N)=O` (H-GGFSFAF-NH2), the outcome in assay [1] was inactive. For the same molecule, the inhibition result in assay [2] was “inactive”.

On to `C[C@H](NC(=O)[C@H](CCCNC(=N)N)NC(=O)[C@H](Cc1ccccc1)NC(=O)[C@H](CO)NC(=O)[C@H](Cc1ccccc1)NC(=O)CNC(=O)CN)C(N)=O` (H-GGFSFRA-NH2), for which the result in assay [1] was inactive. Also, in assay [2], the inhibition result is “inactive”.

On to `CC(C)C[C@H](NC(=O)[C@H](CC(N)=O)NC(=O)CNC(=O)[C@H](CC(C)C)NC(=O)[C@@H]1CCCN1C(=O)CNC(=O)[C@H](CO)NC(=O)[C@@H](N)[C@@H](C)O)C(=O)N[C@@H](C)C(=O)N[C@@H](CCC(=O)O)C(=O)N[C@@H](CCC(=O)O)C(=O)N[C@@H](CC(C)C)C(=O)N[C@@H](CC(N)=O)C(=O)NCC(=O)N[C@@H](Cc1ccc(O)cc1)C(=O)N[C@@H](CO)C(=O)N[C@@H](CCCNC(=N)N)C(=O)N[C@@H](CCCCN)C(N)=O` (H-TSGPLGNLAEELNGYSRK-NH2), for which the result in assay [1] was inactive. The inhibition entry in assay [2] is “inactive”.

Take `N=C(N)NCCC[C@H](NC(=O)[C@H](Cc1ccccc1)NC(=O)[C@H](CO)NC(=O)[C@H](Cc1ccccc1)NC(=O)CNC(=O)CN)C(=O)NCc1ccccc1` (H-GGFSFR-NHBn): the outcome in assay [1] was inactive. In assay [2], the inhibition result is “inactive”.

Turning to `N=C(N)NCCC[C@H](NC(=O)[C@@H](Cc1ccccc1)NC(=O)[C@H](CO)NC(=O)[C@H](Cc1ccccc1)NC(=O)CNC(=O)CN)C(=O)N[C@@H](Cc1ccccc1)C(N)=O`, the result in assay [1] was inactive. Further, the inhibition entry in assay [2] is “inactive”.

In the case of `N=C(N)NCCC[C@@H](NC(=O)[C@H](Cc1ccccc1)NC(=O)[C@H](CO)NC(=O)[C@H](Cc1ccccc1)NC(=O)CNC(=O)CN)C(=O)N[C@@H](Cc1ccccc1)C(N)=O`, in assay [1], the outcome was inactive. The inhibition result in assay [2] is “inactive”.

In the case of `N=C(N)NCCC[C@H](NC(=O)[C@H](Cc1ccccc1)NC(=O)[C@H](CO)NC(=O)[C@H](Cc1ccccc1)NC(=O)CNC(=O)CN)C(=O)N[C@H](Cc1ccccc1)C(N)=O`, the result in assay [1] was inactive. Moreover, the inhibition result in assay [2] is “inactive”.

Turning to `CC(C)C[C@H](NC(=O)[C@H](CC(N)=O)NC(=O)CNC(=O)[C@H](CC(C)C)NC(=O)[C@@H]1CCCN1C(=O)CNC(=O)[C@H](CO)NC(=O)[C@@H](N)[C@@H](C)O)C(=O)N[C@@H](C)C(=O)N[C@@H](CCC(=O)O)C(=O)N[C@@H](CCC(=O)O)C(=O)N[C@@H](CC(C)C)C(=O)N[C@@H](CC(N)=O)C(=O)NCC(=O)N[C@@H](Cc1ccc(O)cc1)C(=O)N[C@@H](CO)C(N)=O` (H-TSGPLGNLAEELNGYS-NH2), the outcome in assay [1] was inactive. Further, the inhibition entry in assay [2] is “inactive”.

For the origin of these results see ChEMBL document CHEMBL1800022, “Structure-activity relationships of a series of analogues of the RFamide-related peptide 26RFa” (J Med Chem, 2011).
